Compound activity (PubChem BioAssay)
AHR activator = activates the human aryl hydrocarbon receptor; P35869; AHR-responsive luciferase reporter cells, luminescence; activation, % at 5 µM; 320,000 compounds, 2.5% hits; in the data active = activation above about 47%;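 also: 0% = vehicle wells and 100% = reference agonist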
FXN GAA850 act = activators of GAA850 frataxin (FXN) promoter; HEK293 lucGAA850 FXN promoter luciferase reporter, 24 h; percent of 10 µM SAHA response; activation, % at 6 µM; 360,000 compounds, 0.56% hits; AID 540364;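 active = activation above the average of all compounds screened plus 3 SD, cutoff fixed separately per campaign, cut at about 7.5% in these data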;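 also: 0% = DMSO wells and 100% = 10 µM SAHA wells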
HTR2A ag = agonists of mouse serotonin 5-HT2A receptor (HTR2A) | 360,000 compounds, 0.66% hits | P35363 | CHO-K1 mHTR2A beta-arrestin complementation, luminescence; percent of 30 µM serotonin response | AID 624169 | activation, % at 7.6 µM;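 active = activation above a run cutoff, the mean activation of all tested compounds plus 3 SD, cut at about 14% in these data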;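 also: 0% = plate median of compound wells and 100% = 30 µM serotonin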
MC4R antagonist = human MC4R antagonism in cAMP assay; P32245; MC4R-expressing cells, MTII-stimulated cAMP, LANCE TR-FRET; inhibition, % at 6.5 µM; 360,000 compounds, 0.48% hits; AID 540295;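 active = inhibition above its plate's cutoff, the mean of tested wells on that plate plus 3 SD, cut at about 29% in these data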;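 also: 0% = Melanotan II alone and 100% = Melanotan II plus saturating MCL0020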
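System – human MC4R-expressing U2OS cells · Also added – Melanotan II · Dosing – one concentration, 6.5 µM nominal · Timing – 30-min compound, 1-h challenge, 1-h detection, room temperature · Measured by – Eu-cAMP/anti-cAMP TR-FRET, emission 671 nm · Replicates – singlicate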
MC4R barr agon = human MC4R agonism via beta-arrestin; P32245; U2OS MC4R beta-arrestin complementation, luminescence; percent of melanotan II response, DMSO zero; activation, % at 8.9 µM; 360,000 compounds, 0.98% hits; AID 540308;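 active = activation above a per-plate cutoff, the mean activation of sample wells on that plate plus 3 SD, cut at about 8% in these data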
MC4R barr ag = human MC4R beta-arrestin agonism confirmation; activation, % at 8.9 µM; shares compounds with MC4R barr agon; U2OS MC4R beta-arrestin recruitment, luminescence; scaled DMSO 0%, Melanotan II 100%; 2,400 compounds, 31% hits;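 active = mean activation across replicates above the hit cutoff set in the earlier primary screen, cut at about 8% in these data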
MOR-DOR barr ag = counter-screen for MC4R agonists: agonists of mu-delta opioid heterodimer; shares compounds with MC4R barr agon; U2OS PathHunter beta-arrestin, beta-gal luminescence; percent of deltorphin B response, DMSO zero; activation, % at 9.2 µM; 2,400 compounds, 5.8% hits; AID 602194;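 active = mean activation across replicates exceeds the hit threshold derived in the earlier primary screen, cut at about 18% in these data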;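 also: 100% = deltorphin B at 0.9 µM final and 0% = DMSO alone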
The depositor's hits bear a star; x = no result given. Hits are enriched below; roughly 4.7% of the tested compounds scored in any of these assays.

SMILES | AHR activator | FXN GAA850 act | HTR2A ag | MC4R antagonist | MC4R barr agon | MC4R barr ag | MOR-DOR barr ag
O=c1c2cc(Cl)ccc2[nH]c(=S)n1Cc1cccs1 | 20 | 4 | 1 | 0 | 10* | 0 | 4
N#Cc1c(-c2cccc(Cl)c2)[nH]c(=S)[nH]c1=O | 0 | -1 | 1 | 1 | -2 | x | x
CCc1ccc(NC(=O)C(=O)NCCOc2ccccc2Cl)cc1 | 4 | 1 | 6 | -4 | 21* | 6 | 3
CCOC(=O)C1(Cc2cccc(OC)c2)CCN(C/C=C/c2ccccc2)CC1 | 7 | -2 | -6 | -2 | 12* | 10* | 10
N#Cc1cnc2nc1NCCCCCCC2 | x | 3 | -1 | -1 | -1 | x | x
Cc1cc(C(=O)Nc2sc3c(c2C#N)CCC(C(C)(C)C)C3)no1 (stereo not drawn) | -1 | -1 | 5 | -5 | 9.9* | -2 | 3
Cc1ccc(CNC(=S)Nc2ccc(C)c([N+](=O)[O-])c2)cc1 | 4 | -1 | -1 | 2 | 13* | 0 | 7
O=C(NCC(c1ccco1)N1CCN(c2ccccc2F)CC1)c1ccc2c(c1)OCO2 (stereo not drawn) | 2 | 0 | -4 | -5 | -2 | x | x
CC1CCC(C(C)C)C(OC(=O)C[n+]2cc(-c3ccc(Cl)cc3)n3c2CCC3)C1 (stereo not drawn) | 2 | 0 | -7 | 14 | 17* | 4 | 4
C=C(C)COc1ccc(-c2n[nH]c(C)c2Oc2ccccc2OC)c(O)c1 | 9 | 1 | -1 | 5 | 12* | 5 | 8
O=C(Nc1ccc2c(c1)OCO2)c1cc(-c2ccccc2Cl)on1 | 18 | 3 | 0 | -5 | 32* | 2 | 4
CCOc1ccc(NC(=S)NC(=O)/C=C/c2ccc(C)cc2)c([N+](=O)[O-])c1 | -1 | 2 | 2 | -18 | 38* | 17* | 6
Cc1ccc(S(=O)(=O)N2[C@@H](c3cccc(C)c3)C(C(=O)O)=C[C@H]2C(C)(C)C)cc1 | -1 | 0 | 4 | -6 | 1 | x | x
CCSc1nnc(NC(=O)c2csc3c2CCCC3)s1 | 12 | 2 | 3 | 0 | 15* | 27* | 15
COc1ccc(C(=O)N/N=C/c2cccc3cccnc23)cc1 | 4 | -2 | -7 | 6 | 2 | x | x
CC(=O)c1cnc2c(-c3cccc(Br)c3)cnn2c1C | 16 | 3 | 0 | 15 | -2 | x | x
Cc1ccc(/C=C/C(=O)Nc2sc3c(c2C#N)CCCC3)o1 | 2 | 0 | -1 | -4 | 28* | -2 | 3
C/C(=C\c1ccco1)C1C(C#N)=C(N)Oc2n[nH]c(-c3ccc(C)cc3)c21 (stereo not drawn) | 14 | -2 | -1 | 10 | 16* | 23* | 11
CCCn1c(=S)[nH]c2cc(C(=O)N3CCN(c4ccccc4)CC3)ccc2c1=O | x | -1 | -5 | 0 | -2 | x | x
COc1ccc(CCNC(=O)CC2Nc3ccccc3NC2=O)cc1 (stereo not drawn) | 29 | 0 | 0 | -4 | -1 | x | x
COc1ccc(COC(=O)c2cccc(S(=O)(=O)N3CCN(C(C)=O)CC3)c2)cc1F | 0 | -1 | 5 | 9 | 0 | x | x
CC1(C(=O)NCc2ccccc2)CN(S(C)(=O)=O)CC(=O)N1CCCn1ccnc1 (stereo not drawn) | x | x | -4 | x | x | x | x
COc1ccc(NS(=O)(=O)c2cccc(C(=O)NNC(=O)c3ccc(O)c(Cl)c3)c2)cc1 | 0 | 2 | 1 | -3 | -1 | x | x
S=C(c1ccc(-c2cccc(Cl)c2)o1)N1CCCCC1 | 13 | 8 | -2 | 6 | -4 | x | x
Cc1cc(NC(=O)CCN2C(=O)/C(=C/c3ccccc3Cl)SC2=S)no1 | -4 | 1 | 1 | 4 | 16* | 5 | 3
O=C(O)c1nn(CCOc2ccc(Cl)cc2Cl)c(=O)c2ccccc12 | 0 | 2 | 13 | 0 | 18* | 0 | 6
CCN1CCC[C@H]1CNCCCn1cnc2c(SC)ncnc21 | x | -1 | 4 | 13 | 1 | x | x
